According to ChEMBL document CHEMBL3421533, “The Discovery of Orally Bioavailable Tyrosine Threonine Kinase (TTK) Inhibitors: 3-(4-(heterocyclyl)phenyl)-1H-indazole-5-carboxamides as Anticancer Agents” (J Med Chem, 2015):

Assays:
[1] = Cytotoxicity against human H23 cells after 5 days by sulforhodamine B assay; format: functional; details: NCI-H23, 120 h
Procedure, shortened: (§1)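 Cancer lines were seeded at 800–6000 cells per well according to growth rate, 24 h before compound overlay. After culture, cells were fixed in situ and stained with sulforhodamine B. GI50 values were derived by curve fitting.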

[2] = target: Proto-oncogene tyrosine-protein kinase receptor Ret (Homo sapiens, UniProt P07949, V804L); experiment: Inhibition of human Ret V804L mutant by millipore radiometric assay
Sequence of Proto-oncogene tyrosine-protein kinase receptor Ret (P07949 29-1114 V804L limits assumed): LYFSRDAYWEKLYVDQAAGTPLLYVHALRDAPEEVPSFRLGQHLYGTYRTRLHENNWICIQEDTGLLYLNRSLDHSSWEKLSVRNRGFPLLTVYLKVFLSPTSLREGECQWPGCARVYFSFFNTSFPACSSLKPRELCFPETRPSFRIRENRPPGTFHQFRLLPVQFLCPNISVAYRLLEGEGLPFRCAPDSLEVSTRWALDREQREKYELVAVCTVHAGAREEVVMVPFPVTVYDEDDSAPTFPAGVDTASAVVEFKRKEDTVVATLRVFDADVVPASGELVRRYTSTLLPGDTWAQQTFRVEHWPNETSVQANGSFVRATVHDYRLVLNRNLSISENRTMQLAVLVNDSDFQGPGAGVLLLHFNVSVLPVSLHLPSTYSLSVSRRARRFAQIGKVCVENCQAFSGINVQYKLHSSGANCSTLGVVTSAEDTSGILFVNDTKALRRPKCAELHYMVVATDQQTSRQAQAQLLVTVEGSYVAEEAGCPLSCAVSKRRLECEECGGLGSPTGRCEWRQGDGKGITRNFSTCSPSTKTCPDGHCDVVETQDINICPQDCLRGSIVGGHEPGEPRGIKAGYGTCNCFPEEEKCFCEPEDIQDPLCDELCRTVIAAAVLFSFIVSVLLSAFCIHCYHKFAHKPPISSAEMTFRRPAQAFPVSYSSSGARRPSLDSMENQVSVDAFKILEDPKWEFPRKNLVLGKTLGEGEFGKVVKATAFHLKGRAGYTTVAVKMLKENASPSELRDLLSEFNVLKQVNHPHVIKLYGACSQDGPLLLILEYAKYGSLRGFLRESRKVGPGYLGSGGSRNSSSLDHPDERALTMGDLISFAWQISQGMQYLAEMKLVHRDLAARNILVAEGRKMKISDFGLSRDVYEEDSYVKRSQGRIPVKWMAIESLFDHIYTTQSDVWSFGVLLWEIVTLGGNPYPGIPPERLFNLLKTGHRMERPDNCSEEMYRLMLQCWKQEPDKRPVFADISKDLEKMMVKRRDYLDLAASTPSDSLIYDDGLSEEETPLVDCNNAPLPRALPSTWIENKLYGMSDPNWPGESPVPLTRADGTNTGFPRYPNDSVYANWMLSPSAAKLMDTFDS
Procedure, shortened: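 Radiometric profiling against a 278-kinase panel was done with ATP at Km. Half-maximal inhibitory concentrations were then determined for the kinases most inhibited.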

[3] = Half life in Sprague-Dawley rat at 1 mg/kg, iv by LC-MS/MS analysis; format: ADME, organism-based; set-up: dose 1 mg/kg, route intravenous; details: in vivo
[4] = Cytotoxicity against human PC3 cells after 5 days by sulforhodamine B assay; format: functional; details: PC-3, 120 h; procedure, shortened: as §1
[5] = target: T1, Dual specificity protein kinase TTK (Homo sapiens, UniProt P33981); experiment: Inhibition of amino terminal GST-fused full length human TTK using His6-SUMO-TTK-N as substrate preincubated for 15 mins prior to ATP addition by indirect ELISA detection system
T1 sequence (P33981 whole entry): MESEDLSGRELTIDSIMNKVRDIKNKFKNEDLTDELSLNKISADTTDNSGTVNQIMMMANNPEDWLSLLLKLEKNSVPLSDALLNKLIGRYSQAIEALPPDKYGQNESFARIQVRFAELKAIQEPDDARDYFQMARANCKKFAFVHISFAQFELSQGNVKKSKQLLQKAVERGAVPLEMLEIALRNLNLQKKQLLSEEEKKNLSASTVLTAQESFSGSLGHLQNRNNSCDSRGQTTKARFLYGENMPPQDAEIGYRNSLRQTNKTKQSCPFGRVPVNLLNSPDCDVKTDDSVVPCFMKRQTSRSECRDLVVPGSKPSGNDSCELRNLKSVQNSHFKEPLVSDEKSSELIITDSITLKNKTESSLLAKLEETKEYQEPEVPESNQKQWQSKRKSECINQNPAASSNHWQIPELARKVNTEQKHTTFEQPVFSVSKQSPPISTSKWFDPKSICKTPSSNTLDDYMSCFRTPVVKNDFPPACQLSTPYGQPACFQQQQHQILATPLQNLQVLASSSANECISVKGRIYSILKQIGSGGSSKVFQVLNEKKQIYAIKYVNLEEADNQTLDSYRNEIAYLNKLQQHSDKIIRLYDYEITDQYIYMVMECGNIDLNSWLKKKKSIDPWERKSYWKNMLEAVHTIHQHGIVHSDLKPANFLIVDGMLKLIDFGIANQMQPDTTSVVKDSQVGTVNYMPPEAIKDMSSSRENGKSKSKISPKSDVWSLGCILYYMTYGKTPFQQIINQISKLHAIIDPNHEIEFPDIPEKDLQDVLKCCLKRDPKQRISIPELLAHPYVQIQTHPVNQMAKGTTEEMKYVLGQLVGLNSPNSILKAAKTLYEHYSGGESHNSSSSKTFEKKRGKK

[6] = Plasma protein binding in mouse; format: ADME; details: read-out: PPB (converted)

Q: With `O=C(N[C@@H](c1ccccn1)C1CC1)c1ccc2[nH]nc(-c3ccc(N4[C@H]5CC[C@H]4CC(O)C5)cc3)c2c1` (stereo in doubt; 75) as the compound, how does the GI50 [1] read?
A: The GI50 was 36 nM.

Q: What about the IC50 [2] of the same compound?
A: The IC50 was 250 nM.

Q: What about the half-life [3] of the same compound?
A: The half-life was 46.8 min.

Q: And the GI50 [4]?
A: The GI50 was 60 nM.

Q: What about the IC50 [5] of the same compound?
A: Its IC50 is 3.1 nM.

Q: And the fraction unbound [6]?
A: Its fraction unbound is 0.042.
